Converted amounts (≈) assume the structure as drawn.
Key:
[1] = tested on: Staphylococcus aureus; experiment: Antibacterial activity against vancomycin/methicillin-susceptible Staphylococcus aureus Newman […] after 24 hrs by broth microdilution method; type: functional
Procedure, shortened: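 Broth microdilution in cation-adjusted Mueller-Hinton II broth. […] Each well received ~10^5 CFU of exponential-phase bacteria and was incubated at 37 °C for 24 h. MIC was taken as the lowest concentration giving complete growth inhibition, interpreted per CLSI.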

[2] = tested on: Staphylococcus aureus; experiment: Antibacterial activity against healthcare-associated methicillin-resistant/vancomycin-intermediate Staphylococcus aureus Mu50 after 24 hrs by broth microdilution method; type: functional; conditions: Mu50, 24 h
Procedure, shortened: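 Broth microdilution in cation-adjusted Mueller-Hinton II broth. DMSO stocks were diluted in broth and twofold serially from 128 to 0.0625 μg/mL or lower. Each well was inoculated with ~10^5 CFU of exponential-phase bacteria and incubated at 37 °C for 24 h. MIC was the lowest concentration giving complete growth inhibition, read per CLSI. Growth controls contained broth plus DMSO.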

Compound CCc1ccc(CN[C@@]2(C)C[C@H](O[C@H]3[C@H](Oc4c5cc6cc4Oc4ccc(cc4Cl)[C@@H](O)[C@@H](NC(=O)[C@@H](CC(C)C)NC)C(=O)N[C@@H](CC(N)=O)C(=O)N[C@H]6C(=O)N[C@H]4C(=O)N[C@H](C(=O)N[C@H](C(=O)O)c6cc(O)c(CNCCCNC(=O)[C@H](O)[C@@H](O)[C@H](O)[C@H](O)CO)c(O)c6-c6cc4ccc6O)[C@H](O)c4ccc(c(Cl)c4)O5)O[C@H](CO)[C@@H](O)[C@@H]3O)O[C@@H](C)[C@H]2O)cc1 has an MIC90 [1] of 4 µg/mL (≈ 2.18 µM) and an MIC90 [2] of 8 µg/mL (≈ 4.37 µM).

CCCCCCCCCCNCCN[C@@]1(C)C[C@H](O[C@H]2[C@H](Oc3c4cc5cc3Oc3ccc(cc3Cl)[C@@H](O)[C@@H](NC(=O)[C@@H](CC(C)C)NC)C(=O)N[C@@H](CC(N)=O)C(=O)N[C@H]5C(=O)N[C@H]3C(=O)N[C@H](C(=O)N[C@H](C(=O)O)c5cc(O)c(CNCCO[C@H]6O[C@H](CO)[C@@H](O)[C@H](O)[C@@H]6O)c(O)c5-c5cc3ccc5O)[C@H](O)c3ccc(c(Cl)c3)O4)O[C@H](CO)[C@@H](O)[C@@H]2O)O[C@@H](C)[C@H]1O gave an MIC90 [1] of 1 µg/mL (≈ 0.535 µM) and an MIC90 [2] of 2 µg/mL (≈ 1.07 µM).

Work on CN[C@H](CC(C)C)C(=O)N[C@H]1C(=O)N[C@@H](CC(N)=O)C(=O)N[C@H]2C(=O)N[C@H]3C(=O)N[C@H](C(=O)N[C@H](C(=O)O)c4cc(O)c(CNCCCNC(=O)[C@H](O)[C@@H](O)[C@H](O)[C@H](O)CO)c(O)c4-c4cc3ccc4O)[C@H](O)c3ccc(c(Cl)c3)Oc3cc2cc(c3O[C@@H]2O[C@H](CO)[C@@H](O)[C@H](O)[C@H]2O[C@H]2C[C@](C)(NCc3ccc4ccccc4c3)[C@H](O)[C@H](C)O2)Oc2ccc(cc2Cl)[C@H]1O yielded an MIC90 [1] of 1 µg/mL (≈ 0.539 µM) and an MIC90 [2] of 4 µg/mL (≈ 2.16 µM).

For CCCCCOc1ccc(CN[C@@]2(C)C[C@H](O[C@H]3[C@H](Oc4c5cc6cc4Oc4ccc(cc4Cl)[C@@H](O)[C@@H](NC(=O)[C@@H](CC(C)C)NC)C(=O)N[C@@H](CC(N)=O)C(=O)N[C@H]6C(=O)N[C@H]4C(=O)N[C@H](C(=O)N[C@H](C(=O)O)c6cc(O)c(CNCCCNC(=O)[C@H](O)[C@@H](O)[C@H](O)[C@H](O)CO)c(O)c6-c6cc4ccc6O)[C@H](O)c4ccc(c(Cl)c4)O5)O[C@H](CO)[C@@H](O)[C@@H]3O)O[C@@H](C)[C@H]2O)cc1, the MIC90 [1] was 1 µg/mL (≈ 0.529 µM) and the MIC90 [2] was 2 µg/mL (≈ 1.06 µM).

For C#Cc1ccc(CN[C@@]2(C)C[C@H](O[C@H]3[C@H](Oc4c5cc6cc4Oc4ccc(cc4Cl)[C@@H](O)[C@@H](NC(=O)[C@@H](CC(C)C)NC)C(=O)N[C@@H](CC(N)=O)C(=O)N[C@H]6C(=O)N[C@H]4C(=O)N[C@H](C(=O)N[C@H](C(=O)O)c6cc(O)c(CN[C@H]7C(O)O[C@H](CO)[C@H](O)[C@@H]7O)c(O)c6-c6cc4ccc6O)[C@H](O)c4ccc(c(Cl)c4)O5)O[C@H](CO)[C@@H](O)[C@@H]3O)O[C@@H](C)[C@H]2O)cc1 (some centres undefined), the MIC90 [1] was 2 µg/mL (≈ 1.14 µM) and the MIC90 [2] was 8 µg/mL (≈ 4.56 µM).

With CN[C@H](CC(C)C)C(=O)N[C@H]1C(=O)N[C@@H](CC(N)=O)C(=O)N[C@H]2C(=O)N[C@H]3C(=O)N[C@H](C(=O)N[C@H](C(=O)O)c4cc(O)c(CN[C@H]5C(O)O[C@H](CO)[C@H](O)[C@@H]5O)c(O)c4-c4cc3ccc4O)[C@H](O)c3ccc(c(Cl)c3)Oc3cc2cc(c3O[C@@H]2O[C@H](CO)[C@@H](O)[C@H](O)[C@H]2O[C@H]2C[C@](C)(NCc3ccc(C#C[Si](C)(C)C)cc3)[C@H](O)[C@H](C)O2)Oc2ccc(cc2Cl)[C@H]1O (some centres undefined) the MIC90 [1] was 0.5 µg/mL (≈ 0.274 µM) and the MIC90 [2] was 2 µg/mL (≈ 1.09 µM).

CN[C@H](CC(C)C)C(=O)N[C@H]1C(=O)N[C@@H](CC(N)=O)C(=O)N[C@H]2C(=O)N[C@H]3C(=O)N[C@H](C(=O)N[C@H](C(=O)O)c4cc(O)c(CNCCCNC(=O)[C@H](O)[C@@H](O)[C@H](O[C@@H]5O[C@H](CO)[C@H](O)[C@H](O)[C@H]5O)[C@H](O)CO)c(O)c4-c4cc3ccc4O)[C@H](O)c3ccc(c(Cl)c3)Oc3cc2cc(c3O[C@@H]2O[C@H](CO)[C@@H](O)[C@H](O)[C@H]2O[C@H]2C[C@](C)(NCc3ccc(-c4ccc(Cl)cc4)cc3)[C@H](O)[C@H](C)O2)Oc2ccc(cc2Cl)[C@H]1O gave an MIC90 [1] of 0.25 µg/mL (≈ 0.12 µM) and an MIC90 [2] of 0.5 µg/mL (≈ 0.241 µM).

CCCCCCCCCCNCCN[C@@]1(C)C[C@H](O[C@H]2[C@H](Oc3c4cc5cc3Oc3ccc(cc3Cl)[C@@H](O)[C@@H](NC(=O)[C@@H](CC(C)C)NC)C(=O)N[C@@H](CC(N)=O)C(=O)N[C@H]5C(=O)N[C@H]3C(=O)N[C@H](C(=O)N[C@H](C(=O)O)c5cc(O)c(CNCCO[C@@H]6O[C@H](CO)[C@@H](O)[C@H](O)[C@H]6O)c(O)c5-c5cc3ccc5O)[C@H](O)c3ccc(c(Cl)c3)O4)O[C@H](CO)[C@@H](O)[C@@H]2O)O[C@@H](C)[C@H]1O was tested, and the MIC90 [1] was 4 µg/mL (≈ 2.14 µM) and the MIC90 [2] was 16 µg/mL (≈ 8.57 µM).

Compound CCCCCCc1ccc(CN[C@@]2(C)C[C@H](O[C@H]3[C@H](Oc4c5cc6cc4Oc4ccc(cc4Cl)[C@@H](O)[C@@H](NC(=O)[C@@H](CC(C)C)NC)C(=O)N[C@@H](CC(N)=O)C(=O)N[C@H]6C(=O)N[C@H]4C(=O)N[C@H](C(=O)N[C@H](C(=O)O)c6cc(O)c(CNCCCNC(=O)[C@H](O)[C@@H](O)[C@H](O)[C@H](O)CO)c(O)c6-c6cc4ccc6O)[C@H](O)c4ccc(c(Cl)c4)O5)O[C@H](CO)[C@@H](O)[C@@H]3O)O[C@@H](C)[C@H]2O)cc1 has an MIC90 [1] of 0.12 µg/mL (≈ 0.0636 µM) and an MIC90 [2] of 0.5 µg/mL (≈ 0.265 µM).

CN[C@H](CC(C)C)C(=O)N[C@H]1C(=O)N[C@@H](CC(N)=O)C(=O)N[C@H]2C(=O)N[C@H]3C(=O)N[C@H](C(=O)N[C@H](C(=O)O)c4cc(O)c(CNCCO)c(O)c4-c4cc3ccc4O)[C@H](O)c3ccc(c(Cl)c3)Oc3cc2cc(c3O[C@@H]2O[C@H](CO)[C@@H](O)[C@H](O)[C@H]2O[C@H]2C[C@](C)(NCc3ccc(-c4ccncc4)cc3)[C@H](O)[C@H](C)O2)Oc2ccc(cc2Cl)[C@H]1O was tested, and the MIC90 [1] was 0.5 µg/mL (≈ 0.296 µM) and the MIC90 [2] was 2 µg/mL (≈ 1.18 µM).

In the case of CCCCCCCCCCNCCN[C@@]1(C)C[C@H](O[C@H]2[C@H](Oc3c4cc5cc3Oc3ccc(cc3Cl)[C@@H](O)[C@@H](NC(=O)[C@@H](CC(C)C)NC)C(=O)N[C@@H](CC(N)=O)C(=O)N[C@H]5C(=O)N[C@H]3C(=O)N[C@H](C(=O)N[C@H](C(=O)O)c5cc(O)c(CNCCO[C@@H]6O[C@H](CO)[C@@H](O)[C@H](O)[C@H]6NC(C)=O)c(O)c5-c5cc3ccc5O)[C@H](O)c3ccc(c(Cl)c3)O4)O[C@H](CO)[C@@H](O)[C@@H]2O)O[C@@H](C)[C@H]1O, the MIC90 [1] is reported as 1 µg/mL (≈ 0.524 µM) and the MIC90 [2] is reported as 4 µg/mL (≈ 2.1 µM).

With CCCCCCCCCN[C@@]1(C)C[C@H](O[C@H]2[C@H](Oc3c4cc5cc3Oc3ccc(cc3Cl)[C@@H](O)[C@@H](NC(=O)[C@@H](CC(C)C)NC)C(=O)N[C@@H](CC(N)=O)C(=O)N[C@H]5C(=O)N[C@H]3C(=O)N[C@H](C(=O)N[C@H](C(=O)O)c5cc(O)c(CNCCO)c(O)c5-c5cc3ccc5O)[C@H](O)c3ccc(c(Cl)c3)O4)O[C@H](CO)[C@@H](O)[C@@H]2O)O[C@@H](C)[C@H]1O the MIC90 [1] was 0.12 µg/mL (≈ 0.0728 µM) and the MIC90 [2] was 0.5 µg/mL (≈ 0.303 µM).

CCCCCCCCCCNCCN[C@@]1(C)C[C@H](O[C@H]2[C@H](Oc3c4cc5cc3Oc3ccc(cc3Cl)[C@@H](O)[C@@H](NC(=O)[C@@H](CC(C)C)NC)C(=O)N[C@@H](CC(N)=O)C(=O)N[C@H]5C(=O)N[C@H]3C(=O)N[C@H](C(=O)N[C@H](C(=O)O)c5cc(O)c(CNCCO[C@@H]6O[C@H](CO)[C@H](O)[C@H](O)[C@H]6O)c(O)c5-c5cc3ccc5O)[C@H](O)c3ccc(c(Cl)c3)O4)O[C@H](CO)[C@@H](O)[C@@H]2O)O[C@@H](C)[C@H]1O was tested, and the MIC90 [1] was 0.5 µg/mL (≈ 0.268 µM) and the MIC90 [2] was 2 µg/mL (≈ 1.07 µM).

Work on CN[C@H](CC(C)C)C(=O)N[C@H]1C(=O)N[C@@H](CC(N)=O)C(=O)N[C@H]2C(=O)N[C@H]3C(=O)N[C@H](C(=O)N[C@H](C(=O)O)c4cc(O)c(CNCCCNC(=O)[C@H](O)[C@@H](O)[C@H](O)[C@H](O)CO)c(O)c4-c4cc3ccc4O)[C@H](O)c3ccc(c(Cl)c3)Oc3cc2cc(c3O[C@@H]2O[C@H](CO)[C@@H](O)[C@H](O)[C@H]2O[C@H]2C[C@](C)(NCc3ccc(-c4ccncc4)cc3)[C@H](O)[C@H](C)O2)Oc2ccc(cc2Cl)[C@H]1O yielded an MIC90 [1] of 1 µg/mL (≈ 0.532 µM) and an MIC90 [2] of 4 µg/mL (≈ 2.13 µM).

Compound CCc1ccc(CN[C@@]2(C)C[C@H](O[C@H]3[C@H](Oc4c5cc6cc4Oc4ccc(cc4Cl)[C@@H](O)[C@@H](NC(=O)[C@@H](CC(C)C)NC)C(=O)N[C@@H](CC(N)=O)C(=O)N[C@H]6C(=O)N[C@H]4C(=O)N[C@H](C(=O)N[C@H](C(=O)O)c6cc(O)c(CNCCO)c(O)c6-c6cc4ccc6O)[C@H](O)c4ccc(c(Cl)c4)O5)O[C@H](CO)[C@@H](O)[C@@H]3O)O[C@@H](C)[C@H]2O)cc1 has an MIC90 [1] of 2 µg/mL (≈ 1.22 µM) and an MIC90 [2] of 4 µg/mL (≈ 2.44 µM).

With CCCCCCCCCCN[C@@]1(C)C[C@H](O[C@H]2[C@H](Oc3c4cc5cc3Oc3ccc(cc3Cl)[C@@H](O)[C@@H](NC(=O)[C@@H](CC(C)C)NC)C(=O)N[C@@H](CC(N)=O)C(=O)N[C@H]5C(=O)N[C@H]3C(=O)N[C@H](C(=O)N[C@H](C(=O)O)c5cc(O)c(CNCCCNC(=O)[C@H](O)[C@@H](O)[C@H](O)[C@H](O)CO)c(O)c5-c5cc3ccc5O)[C@H](O)c3ccc(c(Cl)c3)O4)O[C@H](CO)[C@@H](O)[C@@H]2O)O[C@@H](C)[C@H]1O the MIC90 [1] was 0.12 µg/mL (≈ 0.0647 µM) and the MIC90 [2] was 0.5 µg/mL (≈ 0.27 µM).

CCCCCCCCCCC(=O)N[C@@]1(C)C[C@H](O[C@H]2[C@H](Oc3c4cc5cc3Oc3ccc(cc3Cl)[C@@H](O)[C@@H](NC(=O)[C@@H](CC(C)C)NC)C(=O)N[C@@H](CC(N)=O)C(=O)N[C@H]5C(=O)N[C@H]3C(=O)N[C@H](C(=O)N[C@H](C(=O)O)c5cc(O)c(CNCCCNC(=O)[C@H](O)[C@@H](O)[C@H](O)[C@H](O)CO)c(O)c5-c5cc3ccc5O)[C@H](O)c3ccc(c(Cl)c3)O4)O[C@H](CO)[C@@H](O)[C@@H]2O)O[C@@H](C)[C@H]1O showed an MIC90 [1] of 16 µg/mL (≈ 8.5 µM) and an MIC90 [2] of 32 µg/mL (≈ 17 µM).

From ChEMBL document CHEMBL4052823, “Extra Sugar on Vancomycin: New Analogues for Combating Multidrug-Resistant Staphylococcus aureus and Vancomycin-Resistant Enterococci” (J Med Chem, 2018)
